In ChEMBL document CHEMBL4725387, “Synthesis and pharmacological evaluation of piperidine (piperazine)-amide substituted derivatives as multi-target antipsychotics” (Bioorg Med Chem Lett, 2020):
Activity calls are given as the source filed them. The rule behind the calls is not given here.

Tests used:
[1] = AUC (0 to t) in rat at 3 mg/kg, iv; type: ADME, organism-based; set-up: dose 3 mg/kg; settings: in vivo
Procedure, shortened: (§1)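 Male rats, n = 6 per group, given a single intravenous dose of 3 mg/kg. PK parameters taken from serum concentration–time profiles: t1/2, AUC0-t, AUC0-∞, clearance.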

[2] = target: Voltage-gated inwardly rectifying potassium channel KCNH2 (Homo sapiens, UniProt Q12809); experiment: Inhibition of human ERG by patch-clamp method
[3] = […] in rat at 3 mg/kg, iv; type: ADME, organism-based; settings: in vivo; procedure, shortened: as §1
Mus musculus [4] = experiment: Antipsychotic activity in po dosed mouse assessed as reduction in MK-801-induced hyperlocomotor activity; type: functional
Procedure, shortened: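 Mice hyperactivity induced by MK-801 0.3 mg/kg sc, locomotor activity recorded. Oral dosing at 0.01–1.0 mg/kg (five doses) in 30% PEG 400. ED50 reported with 95% confidence limits.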

[5] = Therapeutic index, ratio of ED50 for induction of catalepsy in po dosed mouse to ED50 for antipsychotic activity in po dosed mouse assessed as suppression of apomorphine-induced climbing; type: toxicity, organism-based; settings: in vivo, read-out: Ratio ED50
Procedure, shortened: (§2)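 Therapeutic index is the catalepsy ED50 divided by the efficacy ED50 from the apomorphine climbing or MK-801 hyperactivity model. All were oral dosing in mice, vehicle 30% PEG 400.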

[6] = AUC (0 to infinity) in rat at 3 mg/kg, iv; type: ADME, organism-based; set-up: route intravenous, time infinity, dose 3 mg/kg; settings: in vivo; procedure, shortened: as §1
[7] = Therapeutic index, ratio of ED50 for induction of catalepsy in po dosed mouse to ED50 for antipsychotic activity in po dosed mouse assessed as reduction in MK-801-induced hyperlocomotor activity; type: toxicity, organism-based; settings: in vivo, read-out: Ratio ED50; procedure, shortened: as §2
Histamine H1 receptor = Histamine H1 receptor (Homo sapiens, UniProt P35367); experiment: Binding affinity to H1 receptor (unknown origin); type: ADME
[8] = target: T1, 5-hydroxytryptamine receptor 1A (Homo sapiens, UniProt P08908); experiment: Binding affinity to 5HT1A receptor (unknown origin)
T1 sequence (P08908 whole entry): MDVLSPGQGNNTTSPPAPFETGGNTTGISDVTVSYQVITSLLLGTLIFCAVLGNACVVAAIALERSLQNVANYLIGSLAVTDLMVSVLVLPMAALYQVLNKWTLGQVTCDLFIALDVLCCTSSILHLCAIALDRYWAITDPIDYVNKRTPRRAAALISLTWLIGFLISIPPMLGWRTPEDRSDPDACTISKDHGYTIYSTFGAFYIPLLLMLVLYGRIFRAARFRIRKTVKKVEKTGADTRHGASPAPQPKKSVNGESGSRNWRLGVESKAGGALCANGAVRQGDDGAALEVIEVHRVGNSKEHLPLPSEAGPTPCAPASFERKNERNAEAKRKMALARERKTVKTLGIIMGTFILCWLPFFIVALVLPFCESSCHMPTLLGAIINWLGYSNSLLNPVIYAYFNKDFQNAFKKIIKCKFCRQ
Procedure, shortened: (§3)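 Radioligand displacement binding. Ki is the mean ± SEM of three experiments.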

[9] = Half life in rat at 3 mg/kg, iv; type: ADME, organism-based; settings: in vivo; procedure, shortened: as §1
D(2) dopamine receptor = D(2) dopamine receptor (Homo sapiens, UniProt P14416); experiment: Binding affinity to D2 receptor (unknown origin); procedure, shortened: as §3
Mus musculus [10] = experiment: Antipsychotic activity in po dosed mouse assessed as suppression of apomorphine-induced climbing behaviour; type: functional
Procedure, shortened: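 Mice climbing induced by apomorphine 1.0 mg/kg sc. Test article given po at 0.01, 0.03, 0.1, 0.3 and 1.0 mg/kg in 30% PEG 400. ED50 reported with 95% confidence limits.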

Rattus norvegicus = experiment: Memory enhancement effect in rat assessed as increase in total exploratory time for novel objects at 0.1 to 0.3 mg/kg, po administered 1 hr prior to acquisition trial and measured after 24 hrs by novel object recognition test; type: functional, organism-based; settings: dose mg/kg 0.1-0.3, time 25.0 hrs
[11] = target: T2, 5-hydroxytryptamine receptor 2C (Homo sapiens, UniProt P28335); experiment: Binding affinity to 5HT2C receptor (unknown origin); procedure, shortened: as §3
T2 sequence (P28335 whole entry): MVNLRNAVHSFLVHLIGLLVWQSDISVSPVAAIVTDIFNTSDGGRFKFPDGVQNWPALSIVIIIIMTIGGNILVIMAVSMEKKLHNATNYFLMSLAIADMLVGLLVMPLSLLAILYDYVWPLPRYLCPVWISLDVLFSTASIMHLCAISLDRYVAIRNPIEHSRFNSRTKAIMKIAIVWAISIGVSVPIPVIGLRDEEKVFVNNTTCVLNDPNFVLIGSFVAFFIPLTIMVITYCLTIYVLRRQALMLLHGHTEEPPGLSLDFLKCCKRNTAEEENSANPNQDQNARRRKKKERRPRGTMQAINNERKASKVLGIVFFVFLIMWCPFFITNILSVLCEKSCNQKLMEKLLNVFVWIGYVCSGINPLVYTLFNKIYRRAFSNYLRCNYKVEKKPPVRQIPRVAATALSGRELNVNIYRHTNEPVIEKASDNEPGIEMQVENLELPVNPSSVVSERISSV

[12] = Induction of catalepsy in po dosed mouse by vertical grid and elevated bar test; type: organism-based; settings: in vivo
Procedure, shortened: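 Mouse catalepsy scored by vertical grid and elevated bar tests. Oral doses of 1, 5, 15, 45 and 100 mg/kg in 30% PEG 400. ED50 reported with 95% confidence limits.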

[13] = AUC (0 to infinity) in rat at 10 mg/kg, po; type: ADME, organism-based; set-up: route oral, time infinity, dose 10 mg/kg; settings: in vivo
Procedure, shortened: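 Male rats, n = 6 per group, given a single oral dose of 10 mg/kg. PK parameters taken from serum concentration–time profiles: Cmax, Tmax, t1/2, AUC0-t, AUC0-∞, CL/F, F%.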

D(2) dopamine receptor, sequence (P14416 whole entry): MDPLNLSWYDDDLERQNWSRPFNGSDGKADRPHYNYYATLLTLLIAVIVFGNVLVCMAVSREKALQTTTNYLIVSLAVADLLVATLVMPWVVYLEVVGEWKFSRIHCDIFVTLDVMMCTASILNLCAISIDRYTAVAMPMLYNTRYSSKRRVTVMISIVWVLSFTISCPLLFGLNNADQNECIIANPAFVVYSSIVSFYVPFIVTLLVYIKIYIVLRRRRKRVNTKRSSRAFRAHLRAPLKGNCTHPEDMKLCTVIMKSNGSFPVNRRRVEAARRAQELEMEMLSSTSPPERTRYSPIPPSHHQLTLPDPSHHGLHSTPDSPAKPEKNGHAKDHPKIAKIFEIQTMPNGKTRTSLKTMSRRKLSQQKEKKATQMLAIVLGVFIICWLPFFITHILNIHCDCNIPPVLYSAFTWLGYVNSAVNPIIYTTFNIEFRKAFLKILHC
Histamine H1 receptor, sequence (P35367 whole entry): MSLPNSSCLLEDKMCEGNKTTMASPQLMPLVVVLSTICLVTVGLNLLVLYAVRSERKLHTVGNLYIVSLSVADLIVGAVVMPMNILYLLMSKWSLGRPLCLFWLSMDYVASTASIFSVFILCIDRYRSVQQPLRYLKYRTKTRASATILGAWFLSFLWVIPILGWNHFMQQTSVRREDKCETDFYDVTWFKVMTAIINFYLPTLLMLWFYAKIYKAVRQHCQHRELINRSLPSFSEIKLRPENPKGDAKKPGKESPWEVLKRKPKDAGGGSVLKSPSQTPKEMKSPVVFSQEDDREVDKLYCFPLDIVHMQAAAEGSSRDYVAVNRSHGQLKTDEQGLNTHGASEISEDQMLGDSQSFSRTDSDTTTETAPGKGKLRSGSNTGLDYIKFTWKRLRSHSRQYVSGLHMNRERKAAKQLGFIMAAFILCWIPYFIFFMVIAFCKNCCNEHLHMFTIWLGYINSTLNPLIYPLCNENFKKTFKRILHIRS
Voltage-gated inwardly rectifying potassium channel KCNH2, sequence (Q12809 whole entry): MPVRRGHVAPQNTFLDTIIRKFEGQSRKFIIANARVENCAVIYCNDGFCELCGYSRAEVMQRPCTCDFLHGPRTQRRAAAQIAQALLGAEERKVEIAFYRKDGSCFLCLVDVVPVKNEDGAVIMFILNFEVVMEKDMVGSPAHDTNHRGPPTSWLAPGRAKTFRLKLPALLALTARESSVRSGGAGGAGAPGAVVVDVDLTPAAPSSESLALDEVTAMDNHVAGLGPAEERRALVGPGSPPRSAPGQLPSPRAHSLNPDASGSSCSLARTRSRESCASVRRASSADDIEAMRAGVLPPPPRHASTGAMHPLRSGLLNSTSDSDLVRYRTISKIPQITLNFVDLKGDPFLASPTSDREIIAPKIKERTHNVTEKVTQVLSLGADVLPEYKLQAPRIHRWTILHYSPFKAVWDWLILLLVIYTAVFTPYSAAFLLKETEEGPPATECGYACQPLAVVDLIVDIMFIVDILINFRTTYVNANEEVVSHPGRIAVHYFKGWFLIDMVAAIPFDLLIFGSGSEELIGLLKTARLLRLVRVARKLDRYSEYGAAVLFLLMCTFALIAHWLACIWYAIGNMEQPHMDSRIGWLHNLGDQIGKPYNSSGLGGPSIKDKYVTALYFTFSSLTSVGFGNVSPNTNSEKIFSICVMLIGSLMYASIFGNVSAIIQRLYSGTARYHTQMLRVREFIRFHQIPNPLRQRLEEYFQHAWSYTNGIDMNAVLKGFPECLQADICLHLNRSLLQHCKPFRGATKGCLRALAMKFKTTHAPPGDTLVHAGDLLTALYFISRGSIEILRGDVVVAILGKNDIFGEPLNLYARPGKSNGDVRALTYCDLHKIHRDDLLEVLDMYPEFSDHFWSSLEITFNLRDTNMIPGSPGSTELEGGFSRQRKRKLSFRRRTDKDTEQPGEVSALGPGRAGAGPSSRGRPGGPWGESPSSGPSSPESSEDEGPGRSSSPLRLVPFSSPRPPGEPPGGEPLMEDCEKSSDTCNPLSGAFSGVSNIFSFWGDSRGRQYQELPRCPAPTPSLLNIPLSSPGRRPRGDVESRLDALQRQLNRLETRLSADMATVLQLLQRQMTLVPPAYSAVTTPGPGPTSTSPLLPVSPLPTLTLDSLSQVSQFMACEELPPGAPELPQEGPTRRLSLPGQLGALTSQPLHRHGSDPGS

AUC(0-t) [1]: 879 ng·h/mL
CL/F [3]: 3.22 mL/h
AUC [6]: 931.48 ng·h/mL
Ki (Histamine H1 receptor): 2140 nM
Ki [8]: 3.5 nM
half-life [9]: 3.68 h
Ki (D(2) dopamine receptor): 2.1 nM
Ki [11]: 1990 nM
AUC [13]: 9638.27 ng·h/mL
SMILES: CC(=O)Nc1ccc(OCCCN2CCC(c3noc4cc(F)ccc34)CC2)cc1
IC50 [2]: 2980 nM
ED50 (Mus musculus [4]): 0.19 mg/kg
selectivity ratio [5]: 90
selectivity ratio [7]: 133
ED50 (Mus musculus [10]): 0.28 mg/kg
Activity (Rattus norvegicus): Active
ED50 [12]: 25.2 mg/kg
